Measurements reported in ChEMBL document CHEMBL1142613, “Characterization of the major metabolite of sampangine in rats” (J Nat Prod, 2000).
≈ marks a conversion by molar mass, not a printed value. Calls of active or inactive are those of the source. The rule behind the calls is not given here.

Assays:
Candida albicans [1] = test: Antifungal activity against Candida albicans NIH B311 at 100 ug/mL after 24 hrs by bioautography; type: functional; settings: read-out: IZ
Summary of the method: (§1)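 Bioautography at a test concentration of 100 µg/mL; activity recorded as zone of inhibition in mm. Media were yeast nitrogen broth for C. albicans and Mycophil broth for C. neoformans.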

Cryptococcus neoformans [2] = test: Antifungal activity against Cryptococcus neoformans ATCC 52657 at 100 ug/mL after 48 hrs by bioautography; type: functional; settings: ATCC 52657, 48 h, read-out: IZ; summary of the method: as §1
Candida albicans [3] = test: Antifungal activity against Candida albicans NIH B311 at 100 ug/mL after 24 hrs by agar well diffusion method; type: functional; settings: read-out: IZ
Summary of the method: (§2)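 Agar well diffusion at a test concentration of 100 µg/mL; activity read as zone of inhibition diameter in mm. C. albicans was grown in yeast nitrogen broth, C. neoformans in Mycophil broth.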

Cryptococcus neoformans [4] = test: Antifungal activity against Cryptococcus neoformans ATCC 52657 at 100 ug/mL after 48 hrs by agar well diffusion method; type: functional; settings: ATCC 52657, 48 h, read-out: IZ; summary of the method: as §2
Candida albicans [5] = test: Antifungal activity against Candida albicans NIH B311 after 24 hrs by twofold serial dilution method; type: functional
Summary of the method: (§3)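 Two-fold serial broth macrodilution. C. albicans was grown in yeast nitrogen broth and incubated 24 h; C. neoformans in Mycophil broth, 48 h; both at 37 °C. MIC taken as the lowest concentration visually inhibiting growth. Footnote notes one test sample was run in Eugon by a microplate method.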

Cryptococcus neoformans [6] = test: Antifungal activity against Cryptococcus neoformans ATCC 52657 after 48 hrs by twofold serial dilution method; type: functional; settings: ATCC 52657, 48 h; summary of the method: as §3
Pseudomonas aeruginosa = test: Antibacterial activity against Pseudomonas aeruginosa ATCC 15442; type: functional, organism-based
Summary of the method: (§4)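 Colorimetric oxidation-reduction broth assay, with Alamar blue dye added as an indicator of the organism's metabolic activity; result expressed as MIC in µg/mL; streptomycin served as positive control.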

Staphylococcus aureus = test: Antibacterial activity against Staphylococcus aureus ATCC 6538; type: functional, organism-based; summary of the method: as §4
Bacillus subtilis = test: Antibacterial activity against Bacillus subtilis ATCC 6333; type: functional, organism-based; summary of the method: as §4
Escherichia coli = test: Antibacterial activity against Escherichia coli ATCC 10536; type: functional, organism-based; summary of the method: as §4

Row | Compound | zone of inhibition at 100 µg/mL (Candida albicans [1]) [mm] | zone of inhibition at 100 µg/mL (Cryptococcus neoformans [2]) [mm] | zone of inhibition at 100 µg/mL (Candida albicans [3]) [mm] | zone of inhibition at 100 µg/mL (Cryptococcus neoformans [4]) [mm] | MIC (Candida albicans [5]) [µg/mL] | MIC (Cryptococcus neoformans [6]) [µg/mL] | Activity (Pseudomonas aeruginosa) | Activity (Staphylococcus aureus) | Activity (Bacillus subtilis) | Activity (Escherichia coli)
1 | O=C1c2ccccc2-c2nccc3ccnc1c23 [SAMPANGINE] | 10 | 35 | 10 | 35 | 3.12 (≈ 13.4 µM) | 0.2 (≈ 0.861 µM) | – | – | – | –
2 | O=C(O)[C@H]1O[C@@H](Oc2c3c4c(ccnc4c4ccccc24)C=CN3)[C@H](O)[C@@H](O)[C@@H]1O | – | 35 | 6 | 26 | > 25 | > 25 | inactive | inactive | inactive | inactive
